Bioassay records as filed in PubChem BioAssay.
A selection: hits, their analogues and other compounds. The true share with any hit is near 4.1%.
Cl transport mod: modulators of human KCC2 chloride dependent transport | actives 2.2% (n = 190,000) | B-score of Tl+ flux slope (higher = more flux/activation; lower = inhibition) at 10 µM | Q9H2X9 | KCC2 cells, thallium flux FluoZin-2 fluorescence;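 active means thallium flux slope and its plate-corrected score both differing from the plate sample mean at a set confidence after two filtering rounds, in either direction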;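 further: slope of fluorescence scaled to starting intensity during 10 to 20 s after thallium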
KCNQ1 block: blocks the human KCNQ1 potassium channel. P51787. CHO-K1 KCNQ1, FluxOR thallium flux fluorescence; stronger effect = higher value. B-score at 10 µM. actives 1.3% (n = 310,000). AID 2642;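 active means compounds whose thallium flux B-score, printed positive for inhibition, exceeds three library SD while starting fluorescence stays within three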;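 further: channel opened by potassium depolarization with thallium stimulus after 20 min compound exposure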
KCNQ1 act: potentiators or activators of human KCNQ1 potassium channel | P51787 | CHO-K1 KCNQ1, thallium flux FluxOR fluorescence; stronger effect = higher value | B-score at 10 µM | actives 0.35% (n = 310,000) | AID 2648;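 active means fluorescence ratio B-score, a plate-corrected score, at least three library SD, with initial intensity B-score within 5 SD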
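Test system: CHO-K1 cells stably expressing KCNQ1 / Medium: assay buffer / Also added: depolarizing K+/Tl+ stimulus, K2SO4 and Tl2SO4 each 12.5 mM in 5x stock / Incubation: 90 min dye loading and 20 min compound exposure, both at room temperature / Signal: thallium influx via FluxOR fluorescence, kinetic imaging / Evaluation: B score of baseline-normalized fluorescence ratio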
KCNK3 inh: human KCNK3 channel inhibition, primary screen. CHO-KCNK3 thallium flux, FluxOR fluorescence; stronger effect = lower value. actives 0.84% (n = 340,000). O14649. B-score at 10 µM;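 active means B-score under library mean minus 4 SD, starting fluorescence ratio at most library mean plus 5 SD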;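 further: more negative B-score means stronger inhibition of thallium flux through KCNK3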
Target sequence (O14649 whole entry, looked up): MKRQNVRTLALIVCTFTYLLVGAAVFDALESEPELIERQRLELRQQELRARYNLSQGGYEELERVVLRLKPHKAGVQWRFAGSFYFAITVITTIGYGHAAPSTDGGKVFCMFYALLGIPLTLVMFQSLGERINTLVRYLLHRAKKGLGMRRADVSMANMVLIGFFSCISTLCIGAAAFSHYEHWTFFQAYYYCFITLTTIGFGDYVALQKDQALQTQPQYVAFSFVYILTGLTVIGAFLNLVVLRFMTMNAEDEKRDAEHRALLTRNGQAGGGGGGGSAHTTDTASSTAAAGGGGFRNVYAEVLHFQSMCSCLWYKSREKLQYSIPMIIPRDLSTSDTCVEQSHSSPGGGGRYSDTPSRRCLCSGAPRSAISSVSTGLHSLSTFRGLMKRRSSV
KCNK9 block: human KCNK9 channel inhibition; HEK293 KCNK9, FluxOR thallium flux fluorescence; stronger effect = lower value; AID 488922; actives 1.2% (n = 310,000); B-score at 10 µM;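 active means ratio B-score over 3 SD below the library mean, with starting fluorescence within 5 SD of its mean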;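 further: negative B-score means less thallium flux so channel inhibition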
hERG protect: compounds protecting human hERG from proarrhythmic drug block; Q12809; CHO-hERG, FluxOR thallium flux, dofetilide IC70 present; activation (rescue from dofetilide block), less the hit threshold, % at 10 µM; actives 0.51% (n = 310,000);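 active means activation above the mean of controls blocked by dofetilide plus 5 SD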;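 further: thallium influx through hERG after potassium depolarization seen as dye fluorescence rise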
KCNQ1 inh valid: human KCNQ1 channel inhibition, validation assay. actives 93% (n = 1,600). shares compounds with KCNQ1 block. AID 588353. KCNQ1 cell line, FluxOR thallium flux fluorescence. inhibition, % at 10 µM;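 active means primary screen active, with duplicate mean exceeding buffer control mean plus 3 SD of buffer wells, cut at about 28% in these data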;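 further: 0% = buffer control ratio and 100% = XE991 inhibitor control ratio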
CHO KCNQ1 ctr: KCNQ1 inhibitor counter-screen hit in parental CHO cells. shares compounds with KCNQ1 block. parental CHO-K1, FluxOR thallium flux fluorescence ratio; stronger effect = lower value; zero means no signal rise above baseline. fluorescence ratio (Tl flux) at 10 µM. actives 21% (n = 1,600). AID 588366;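 active means mean of duplicate thallium-flux fluorescence ratios in parental host cells more than 5 SD below the buffer control mean, cut at about 0.38 in these data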;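 further: ratio is peak minus minimum fluorescence divided by baseline fluorescence; actives read low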
KCNQ1 ephys val: human KCNQ1 inhibition validated by electrophysiology; shares compounds with KCNQ1 block; KCNQ1-CHO cells, automated patch clamp current; calls only at 10 µM; actives 20% (n = 490); AID 624120;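 active means KCNQ1 current drop exceeding 3 SD of negative control wells, seen in both duplicate runs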;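 further: steady state current during a 2 s step from -80 to +40 mV; negative values mean current inhibition and positive values mean potentiation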
KCNQ2 inh: rat KCNQ2 inhibition in KCNQ1 inhibitor specificity screen. shares compounds with KCNQ1 block. KCNQ2 cells, FluxOR thallium flux fluorescence. inhibition, % at 10 µM. actives 71% (n = 1,600);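 active means mean percent inhibition of the KCNQ2 thallium signal more than 5 SD above the buffer-only control wells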;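 further: KCNQ2 expressed in CHO cells; 0% = buffer control wells and 100% = XE-991 inhibitor control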
KCNQ1 KCNE1 spec: KCNQ1 inhibitor that also blocks human KCNQ1/KCNE1 channel. inhibition, % at 10 µM. AID 652147. KCNQ1/KCNE1 cells, FluxOR thallium flux fluorescence. shares compounds with KCNQ1 block. actives 77% (n = 1,600);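 active means mean percent inhibition of duplicate wells above the buffer-only control mean plus 3 SD of those controls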;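 further: 0% = buffer only wells and 100% = XE-991 inhibitor control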
Numbers without * were called inactive; i = inactive; · = no result given; + = active, no number.

SMILES	Cl transport mod	KCNQ1 block	KCNQ1 act	KCNK3 inh	KCNK9 block	hERG protect	KCNQ1 inh valid	CHO KCNQ1 ctr	KCNQ2 inh	KCNQ1 KCNE1 spec	others
CCN(CC)S(=O)(=O)c1ccc2oc(C(=O)NCC3COc4ccccc4O3)c(C)c2c1 (stereo not drawn)	-0.04	8*	i	i	i	-15	96*	0.44	81%*	128%*	KCNQ1 ephys val=i
Cc1cccc(OCCC(=O)Nc2ccc(F)c(F)c2)c1	-0.65	8*	i	i	i	7.8*	28*	0.54	74%*	i
O=C(COC(=O)c1ncc(Cl)c(Cl)c1Cl)Nc1ccccc1OC(F)F	-0.96	i	i	i	i	-14	·	·	·	·
COc1ccc(C(NC(=O)C2CCCCC2)c2c(O)ccc3ccccc23)cc1 (stereo not drawn)	0.033	7*	i	i	i	-5	82*	0.43	89%*	92%*
O=C(Nc1ccc(Cl)cc1Cl)NC1CCCC1	0.25	i	i	i	i	-13	·	·	·	·
Cc1ccc(NC(=O)Nc2ccc(F)cc2)cc1Cl	-0.074	10*	i	i	i	-7	70*	0.45	61%*	i
Cc1ccc(-c2csc(NC(=O)CSc3nc4ccccc4c(=O)n3CCCN(C)C)n2)cc1	1.5	8*	i	i	i	-46	118*	0.29*	101%*	154%*
Cc1ccc(C(=O)Nc2cccc([N+](=O)[O-])c2)cc1S(=O)(=O)Nc1ccc(NC(=O)c2ccccc2)cc1	0.059	i	i	i	i	-8	·	·	·	·
CC1CCN(CCCNC(=O)c2ccc3c(=O)n(Cc4ccc(Cl)cc4)c(=S)[nH]c3c2)CC1	1.3	7*	i	i	i	-44	0	0.48	i	i
O=C(c1cccc(NS(=O)(=O)c2ccc(F)c(F)c2)c1)N1CCN(C(c2ccccc2)c2ccccc2)CC1	-0.51	11*	i	i	i	-15	131*	0.4	109%*	155%*	KCNQ1 ephys val=i
CNc1ccc(C(=O)c2ccccc2C(=O)O)cc1[N+](=O)[O-]	·	i	i	i	i	-9	·	·	·	·
CCOC(=O)N1CCN(c2ccc([N+](=O)[O-])cc2F)CC1C (stereo not drawn)	0.82	i	i	i	i	-3	·	·	·	·
CC(=O)NC(=S)Nc1sc2c(c1C#N)CCCCC2	-0.39	i	i	i	i	-14	·	·	·	·
COc1cc(C2C(Oc3ccccc3C)C(=O)N2Cc2ccc(F)cc2)cc(OC)c1OC (stereo not drawn)	-0.75	i	i	i	i	-10	·	·	·	·
Cc1ccc(N(CCCCN2C(=O)c3ccccc3C2=O)C(=O)c2ccc(Cl)s2)cc1	-1.4	9*	i	i	i	-12	78*	0.49	71%*	34%*
COc1ccc(C)cc1NC(=O)CCCN1C(=S)NC(C)(C)CC1C (stereo not drawn)	0.075	6*	i	i	i	-12	0	0.48	i	i
O/C=c1\ccc2cccc3nc(C(F)(F)F)nc1c23	·	19*	i	i	-7.6*	-8	140*	0.31*	i	i
O=C1CCC(C(=O)OCc2c(Cl)cccc2Cl)N1 (stereo not drawn)	0.32	i	i	i	i	-3	·	·	·	·
Cc1[nH]c2ccccc2c1C(=O)COc1ccccc1	-1.1	7*	i	i	i	-12	0	0.48	63%*	40%*
COc1ccc(Nc2cc(C(=O)N3CCc4ccccc4C3)c3ccccc3n2)c(OC)c1	-1.1	7*	i	i	i	-14	135*	0.42	130%*	176%*	KCNQ1 ephys val=i
Cc1cc(S(=O)(=O)N2CCN(c3c(C)cccc3C)CC2)ccc1F	-0.33	8*	i	i	i	-7	103*	0.39	81%*	136%*	KCNQ1 ephys val=i
CN(c1ccccc1)S(=O)(=O)c1ccc(NC(=O)c2ccc(F)cc2)cc1	·	7*	i	i	i	-3	90*	0.45	117%*	131%*	KCNQ1 ephys val=i
CC(=O)Nc1ccc(Nc2cc(C)nc3c(-c4ccccc4)c(C)nn23)cc1	-2.1	i	i	i	i	-6	·	·	·	·
O=C1CC(c2ccc(O)cc2)Oc2cc(O)cc(O)c21 (stereo not drawn)	-0.024	i	i	i	i	-7	·	·	·	·
CCOc1ccc(Oc2ccccc2NS(=O)(=O)c2ccc(CCC(=O)O)cc2)cc1	·	·	·	i	·	·	·	·	·	·
SMILES	Cl transport mod	KCNQ1 block	KCNQ1 act	KCNK3 inh	KCNK9 block	hERG protect	KCNQ1 inh valid	CHO KCNQ1 ctr	KCNQ2 inh	KCNQ1 KCNE1 spec	others
CCOC(=O)C(C)Sc1nc2ccccc2c(=O)n1CC (stereo not drawn)	-2.5	·	·	i	·	·	·	·	·	·
S=C(Nc1ccc(Cl)c(Cl)c1)NC1CCCCC1	-0.48	6*	i	i	i	-14	69*	0.53	i	i
CCOc1ccccc1NC(=O)CSC1=NN2CCCC(=O)N=C2S1	·	i	i	i	i	-8	·	·	·	·
Cc1ccnc(N/C=C(/NC(=O)c2ccccc2)C(=O)NN)n1	·	i	i	i	i	-6	·	·	·	·
CC(=O)c1c(C)n(CC(=O)NCc2ccco2)c2ccccc12	-0.28	10*	i	i	i	-14	33*	0.54	i	50%*
CCCc1cc(C(=O)Nc2ccc(C(=O)c3ccc(C)cc3)cc2)n(C)n1	·	11*	i	i	i	-30	170*	0.36*	140%*	+
CCOC(=O)c1c(C)nc2ccc(Cl)cc2c1-c1ccccc1	-0.68	7*	i	i	i	-10	122*	0.49	117%*	154%*	KCNQ1 ephys val=i
CCc1noc(C)c1C(=O)N1CCCSC1=Nc1ccccc1Cl	·	7*	i	i	i	-17	80*	0.43	66%*	110%*
CCc1ccc2c(COC(=O)C3CSC4(C)CCC(=O)N34)cc(=O)oc2c1 (stereo not drawn)	·	·	·	i	·	·	·	·	·	·
